# Legend:
# [1] = biological target: Platelet-activating factor acetylhydrolase (Mus musculus) (UniProt Q60963); experiment: in situ PAFAH2 versus pPAFAH selectivity – fluorescence, gel-based ABPP, murine mast cells, selectivity assay for PAFAH2 inhibitor project, late-stage follow-up (AID 504531); conditions: gel-based ABPP FP-Rh, pPAFAH, at 0.01 µM, stronger effect = higher value
# In short: (§1)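 Test system: Murine mast cells treated in situ, then soluble lysate fraction | Dosing: One dose, 10 nM | Schedule: Cells 4 h 37 °C, probe 30 min 25 °C | Measured by: SDS-PAGE with in-gel fluorescence scanning, band integrated optical density | Benchmarks: High control DMSO-only treated cells, low control blank-gel background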
# [2] = biological target: Platelet-activating factor acetylhydrolase 2, cytoplasmic (Mus musculus) (UniProt Q8VDG7); experiment: as above; conditions: gel-based ABPP FP-Rh, PAFAH2, at 0.01 µM, stronger effect = higher value
# Platelet-activating factor acetylhydrolase 2, cytoplasmic (Mus musculus), sequence (Q8VDG7 whole entry, looked up): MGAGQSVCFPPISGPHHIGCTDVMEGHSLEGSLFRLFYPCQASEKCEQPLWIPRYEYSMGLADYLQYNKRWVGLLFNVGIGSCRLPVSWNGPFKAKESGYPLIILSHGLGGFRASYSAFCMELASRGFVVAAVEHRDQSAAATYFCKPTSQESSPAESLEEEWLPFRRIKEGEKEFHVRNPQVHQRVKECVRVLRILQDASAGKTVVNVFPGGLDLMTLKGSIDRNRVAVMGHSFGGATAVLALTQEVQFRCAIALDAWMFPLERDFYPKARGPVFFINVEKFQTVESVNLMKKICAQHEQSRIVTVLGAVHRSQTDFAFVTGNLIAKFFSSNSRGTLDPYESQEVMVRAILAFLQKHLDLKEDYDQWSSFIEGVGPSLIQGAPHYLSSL
# In short: as §1
# Platelet-activating factor acetylhydrolase (Mus musculus), sequence (Q60963 whole entry, looked up): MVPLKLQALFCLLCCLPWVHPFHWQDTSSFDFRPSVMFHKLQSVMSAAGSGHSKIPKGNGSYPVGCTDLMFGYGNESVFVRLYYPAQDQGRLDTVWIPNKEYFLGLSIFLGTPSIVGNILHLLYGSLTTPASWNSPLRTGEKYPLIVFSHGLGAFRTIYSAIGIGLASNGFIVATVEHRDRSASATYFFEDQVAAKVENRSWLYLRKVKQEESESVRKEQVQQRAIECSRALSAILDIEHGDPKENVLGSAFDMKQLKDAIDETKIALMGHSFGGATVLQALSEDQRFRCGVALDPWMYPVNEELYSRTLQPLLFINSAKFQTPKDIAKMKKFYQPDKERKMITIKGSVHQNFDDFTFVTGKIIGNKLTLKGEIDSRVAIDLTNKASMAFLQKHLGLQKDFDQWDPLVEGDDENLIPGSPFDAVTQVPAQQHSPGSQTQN
smiles,measurement,setting,value
O=C(N1CCCC1)n1ncc(-c2ccc(-c3ccccc3)cc2)n1,inhibition,[1],0%
same,inhibition,[2],100%

# Reference: PubChem BioAssay AID504531 (The Scripps Research Institute Molecular Screening Center, 2011)
